Calls of active or inactive are those of the source. The calls are words filed in the database; no cut-off is given here.
Tests used:
[1] = biological target: Protein cereblon/E3 ubiquitin-protein ligase XIAP (Homo sapiens) (UniProt P98170+Q96SW2); assay: PROTAC activity at CRBN/IAP in human MM1.S cells assessed as induction of XIAP degradation at 0.1 uM incubated for 3 hrs by diaPASEF-based proteomics analysis; assay type: cell-based
Summary of the method: (§1)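 MM.1S cells exposed to DMSO or 0.1 μM compound for 3 h, then washed with PBS and snap-frozen. Lysed in 8 M urea/EPPS pH 8.5 buffer. 50 μg protein reduced, alkylated, precipitated, then digested with LysC and trypsin. Analysed by diaPASEF on timsTOF Pro2. Missing values imputed from a Gaussian distribution; log2 fold change versus DMSO with limma statistics.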

[2] = biological target: Protein cereblon/Baculoviral IAP repeat-containing protein 2 (Homo sapiens) (UniProt Q13490+Q96SW2); assay: PROTAC activity at CRBN/IAP in human MM1.S cells assessed as induction of cIAP1 degradation at 100 nM incubated for 3 hrs by diaPASEF-based analysis; assay type: cell-based; summary of the method: as §1
Protein cereblon/Baculoviral IAP repeat-containing protein 2 (Homo sapiens), sequence (Q13490 whole entry, looked up): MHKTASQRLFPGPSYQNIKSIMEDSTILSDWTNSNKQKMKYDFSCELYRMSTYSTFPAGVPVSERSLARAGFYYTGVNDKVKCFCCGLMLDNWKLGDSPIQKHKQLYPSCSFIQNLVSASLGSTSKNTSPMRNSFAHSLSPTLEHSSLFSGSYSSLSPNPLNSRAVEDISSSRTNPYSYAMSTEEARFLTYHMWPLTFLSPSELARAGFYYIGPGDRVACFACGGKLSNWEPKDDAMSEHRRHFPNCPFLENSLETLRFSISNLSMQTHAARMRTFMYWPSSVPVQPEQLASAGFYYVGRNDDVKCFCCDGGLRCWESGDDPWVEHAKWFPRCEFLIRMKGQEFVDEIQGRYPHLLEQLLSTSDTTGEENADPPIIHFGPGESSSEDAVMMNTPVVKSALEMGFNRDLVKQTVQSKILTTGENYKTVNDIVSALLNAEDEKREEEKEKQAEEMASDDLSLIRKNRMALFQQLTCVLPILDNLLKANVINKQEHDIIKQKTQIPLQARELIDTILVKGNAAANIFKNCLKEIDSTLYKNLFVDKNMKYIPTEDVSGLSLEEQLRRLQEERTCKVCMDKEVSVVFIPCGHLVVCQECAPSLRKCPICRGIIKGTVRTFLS
Protein cereblon/Baculoviral IAP repeat-containing protein 2 (Homo sapiens), sequence (Q96SW2 whole entry, looked up): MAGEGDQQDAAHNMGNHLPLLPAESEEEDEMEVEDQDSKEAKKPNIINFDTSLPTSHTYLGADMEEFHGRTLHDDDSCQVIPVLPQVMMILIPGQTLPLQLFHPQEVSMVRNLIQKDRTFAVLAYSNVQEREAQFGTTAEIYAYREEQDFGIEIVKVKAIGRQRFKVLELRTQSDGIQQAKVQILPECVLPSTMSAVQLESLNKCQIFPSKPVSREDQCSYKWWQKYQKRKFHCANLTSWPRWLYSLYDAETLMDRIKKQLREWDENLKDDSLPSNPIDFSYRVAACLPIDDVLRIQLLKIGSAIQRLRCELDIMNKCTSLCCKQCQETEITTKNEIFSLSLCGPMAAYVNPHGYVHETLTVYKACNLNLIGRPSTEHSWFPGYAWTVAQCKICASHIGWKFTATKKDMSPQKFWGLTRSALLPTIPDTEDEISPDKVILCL

[3] = biological target: Protein cereblon/Baculoviral IAP repeat-containing protein 3 (Homo sapiens) (UniProt Q13489+Q96SW2); assay: PROTAC activity at CRBN/IAP in human MM1.S cells assessed as induction of cIAP2 degradation at 100 nM incubated for 3 hrs by diaPASEF-based analysis; assay type: cell-based; summary of the method: as §1
Protein cereblon/Baculoviral IAP repeat-containing protein 3 (Homo sapiens), sequence (Q13489 whole entry, looked up): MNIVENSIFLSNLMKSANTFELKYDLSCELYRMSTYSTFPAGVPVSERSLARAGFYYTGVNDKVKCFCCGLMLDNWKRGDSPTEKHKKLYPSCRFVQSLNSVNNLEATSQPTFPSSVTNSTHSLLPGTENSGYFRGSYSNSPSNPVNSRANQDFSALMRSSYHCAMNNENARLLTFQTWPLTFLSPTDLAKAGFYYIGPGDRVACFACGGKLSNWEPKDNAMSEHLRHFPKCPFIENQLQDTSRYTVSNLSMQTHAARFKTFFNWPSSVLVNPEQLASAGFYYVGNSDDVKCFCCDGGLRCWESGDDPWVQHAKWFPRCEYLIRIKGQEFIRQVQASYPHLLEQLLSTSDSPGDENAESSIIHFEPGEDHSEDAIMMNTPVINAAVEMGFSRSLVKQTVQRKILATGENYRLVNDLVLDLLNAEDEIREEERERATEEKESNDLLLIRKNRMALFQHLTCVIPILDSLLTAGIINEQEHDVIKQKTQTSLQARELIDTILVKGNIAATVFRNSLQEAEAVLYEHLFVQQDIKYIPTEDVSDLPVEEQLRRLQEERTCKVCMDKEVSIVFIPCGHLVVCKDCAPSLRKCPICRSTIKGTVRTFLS
Protein cereblon/Baculoviral IAP repeat-containing protein 3 (Homo sapiens), sequence (Q96SW2 whole entry, looked up): as the sequence (Q96SW2 whole entry, looked up) above

[4] = biological target: Protein cereblon-IAP (Homo sapiens) (UniProt P98170+Q13489+Q13490+Q96SW2); assay: PROTAC activity at CRBN/IAP in human MM1.S cells assessed as induction of CRBN degradation at 100 nM incubated for 3 hrs by diaPASEF-based analysis; assay type: cell-based; summary of the method: as §1
Protein cereblon-IAP (Homo sapiens), sequence (P98170 whole entry, looked up): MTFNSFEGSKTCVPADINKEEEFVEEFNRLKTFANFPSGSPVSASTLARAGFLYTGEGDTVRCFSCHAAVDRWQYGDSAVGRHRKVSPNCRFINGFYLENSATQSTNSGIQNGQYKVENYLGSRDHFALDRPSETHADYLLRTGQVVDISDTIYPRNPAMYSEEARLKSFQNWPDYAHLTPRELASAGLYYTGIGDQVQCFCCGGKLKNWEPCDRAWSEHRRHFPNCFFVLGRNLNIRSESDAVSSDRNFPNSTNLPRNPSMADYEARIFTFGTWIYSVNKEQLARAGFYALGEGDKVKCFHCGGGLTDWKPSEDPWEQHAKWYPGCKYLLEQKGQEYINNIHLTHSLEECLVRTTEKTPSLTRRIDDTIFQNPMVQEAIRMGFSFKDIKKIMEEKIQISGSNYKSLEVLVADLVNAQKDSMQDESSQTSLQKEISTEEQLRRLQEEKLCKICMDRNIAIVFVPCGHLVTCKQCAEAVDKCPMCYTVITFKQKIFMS
Protein cereblon-IAP (Homo sapiens), sequence (Q13489 whole entry, looked up): as the sequence (Q13489 whole entry, looked up) above
Protein cereblon-IAP (Homo sapiens), sequence (Q13490 whole entry, looked up): as the sequence (Q13490 whole entry, looked up) above
Protein cereblon-IAP (Homo sapiens), sequence (Q96SW2 whole entry, looked up): as the sequence (Q96SW2 whole entry, looked up) above

[5] = biological target: Cereblon/Ikaros (Homo sapiens) (UniProt Q96SW2+Q13422); assay: PROTAC activity at CRBN/IKZF1 in human MM1.S cells assessed as induction of IKZF1 degradation at 100 nM incubated for 3 hrs by diaPASEF-based analysis; assay type: cell-based; summary of the method: as §1
[6] = biological target: Protein cereblon/Zinc finger protein Aiolos (Homo sapiens) (UniProt Q96SW2+Q9UKT9); assay: PROTAC activity at CRBN/IKZF3 in human MM1.S cells assessed as induction of IKZF3 degradation at 100 nM incubated for 3 hrs by diaPASEF-based analysis; assay type: cell-based; summary of the method: as §1
Protein cereblon/Zinc finger protein Aiolos (Homo sapiens), sequence (Q96SW2 whole entry, looked up): as above
Protein cereblon/Zinc finger protein Aiolos (Homo sapiens), sequence (Q9UKT9 whole entry, looked up): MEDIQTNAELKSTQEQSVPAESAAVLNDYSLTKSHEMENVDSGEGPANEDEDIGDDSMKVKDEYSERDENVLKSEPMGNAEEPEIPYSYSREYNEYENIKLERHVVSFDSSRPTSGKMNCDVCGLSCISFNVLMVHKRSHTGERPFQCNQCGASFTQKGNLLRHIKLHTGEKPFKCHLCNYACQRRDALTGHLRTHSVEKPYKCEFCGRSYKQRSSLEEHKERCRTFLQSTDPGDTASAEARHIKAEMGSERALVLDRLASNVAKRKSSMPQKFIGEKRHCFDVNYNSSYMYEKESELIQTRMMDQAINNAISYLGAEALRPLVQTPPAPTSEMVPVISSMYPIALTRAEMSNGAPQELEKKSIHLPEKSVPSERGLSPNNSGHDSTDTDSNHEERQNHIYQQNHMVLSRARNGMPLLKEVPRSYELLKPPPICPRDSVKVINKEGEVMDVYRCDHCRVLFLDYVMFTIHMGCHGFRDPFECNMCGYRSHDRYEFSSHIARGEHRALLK

[7] = biological target: von Hippel-Lindau disease tumor suppressor (Homo sapiens) (UniProt P40337); assay: Induction of VHL degradation in human MM1.S cells at 100 nM incubated for 3 hrs by diaPASEF-based analysis; assay type: cell-based; summary of the method: as §1
von Hippel-Lindau disease tumor suppressor (Homo sapiens), sequence (P40337 whole entry, looked up): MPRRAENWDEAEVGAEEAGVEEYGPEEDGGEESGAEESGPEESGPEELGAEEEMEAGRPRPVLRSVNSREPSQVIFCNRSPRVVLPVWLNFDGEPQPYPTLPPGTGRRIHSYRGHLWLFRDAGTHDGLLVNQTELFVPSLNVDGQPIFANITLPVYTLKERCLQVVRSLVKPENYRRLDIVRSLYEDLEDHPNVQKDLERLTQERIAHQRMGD

[8] = biological target: von Hippel-Lindau disease tumor suppressor (Homo sapiens) (UniProt P40337); assay: Induction of VHL30 degradation in human MM1.S cells assessed as remaining protein level at 0.1 uM incubated for 16 hrs by western blot analysis; assay type: cell-based
Summary of the method: (§2)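 MM.1S cells treated 16 h at the stated concentration. Lysed, run on SDS-PAGE and transferred to PVDF. Probed with primary antibodies overnight at 4 °C, then HRP secondaries, with ECL detection. Band densitometry normalized to loading control and to DMSO-treated cells. Averages of at least three independent experiments.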

[9] = biological target: Baculoviral IAP repeat-containing protein 2 (Homo sapiens) (UniProt Q13490); assay: Induction of cIAP1 degradation in human MM1.S cells assessed as remaining protein level at 0.1 uM incubated for 16 hrs by western blot analysis; assay type: cell-based
Baculoviral IAP repeat-containing protein 2 (Homo sapiens), sequence (Q13490 whole entry): as the sequence (Q13490 whole entry, looked up) above
Summary of the method: (§3)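 Lysed, run on SDS-PAGE and transferred to PVDF. Probed with primary antibodies overnight at 4 °C, then HRP secondaries, with ECL detection. Band densitometry normalized to loading control and to DMSO-treated cells. Averages of at least three independent experiments.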

[10] = biological target: Baculoviral IAP repeat-containing protein 3 (Homo sapiens) (UniProt Q13489); assay: Induction of cIAP2 degradation in human MM1.S cells assessed as remaining protein level at 0.1 uM incubated for 16 hrs by western blot analysis; assay type: cell-based; summary of the method: as §3
Baculoviral IAP repeat-containing protein 3 (Homo sapiens), sequence (Q13489 whole entry): as the sequence (Q13489 whole entry, looked up) above

[11] = biological target: Baculoviral IAP repeat-containing protein 2 (Homo sapiens) (UniProt Q13490); assay: Induction of cIAP1 degradation in human MM1.S cells at 1 uM incubated for 16 hrs by western blot analysis; assay type: cell-based; summary of the method: as §2
[12] = biological target: Baculoviral IAP repeat-containing protein 3 (Homo sapiens) (UniProt Q13489); assay: Induction of cIAP2 degradation in human MM1.S cells at 1 uM incubated for 16 hrs by western blot analysis; assay type: cell-based; summary of the method: as §2
[13] = biological target: E3 ubiquitin-protein ligase XIAP (Homo sapiens) (UniProt P98170); assay: Induction of XIAP degradation in human MM1.S cells at 1 uM incubated for 16 hrs by western blot analysis; assay type: cell-based; summary of the method: as §2
E3 ubiquitin-protein ligase XIAP (Homo sapiens), sequence (P98170 whole entry): as the sequence (P98170 whole entry, looked up) above

[14] = biological target: von Hippel-Lindau disease tumor suppressor (Homo sapiens) (UniProt P40337); assay: Induction of VHL30 degradation in human MM1.S cells at 1 uM incubated for 16 hrs by western blot analysis; assay type: cell-based; summary of the method: as §2
[15] = biological target: von Hippel-Lindau disease tumor suppressor (Homo sapiens) (UniProt P40337); assay: Induction of VHL19 degradation in human MM1.S cells at 1 uM incubated for 16 hrs by western blot analysis; assay type: cell-based; summary of the method: as §2
RPMI-8226 = assay: Cytotoxicity against human RPMI-8226 cells assessed as reduction in cell viability measured after 96 hrs in presence of TNF-alpha by CellTiter-Glo luminescent assay; assay type: functional, cell-based; conditions: RPMI-8226, 96 h
Summary of the method: (§4)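 Cells kept in RPMI-1640 with 10% FBS, 1% penicillin/streptomycin and 1% L-glutamine at 37 °C, 5% CO2. Seeded with compounds and incubated 96 h at 37 °C with TNF-α at 1 ng/mL. Viability read by CellTiter-Glo luminescence and normalized to DMSO-treated control. Mean ± SD of biological triplicates.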

JJN-3 = assay: Cytotoxicity against human JJN-3 cells assessed as reduction in cell viability measured after 96 hrs in presence of TNF-alpha by CellTiter-Glo luminescent assay; assay type: functional, cell-based; conditions: JJN-3, 96 h; summary of the method: as §4
NCI-H929 = assay: Cytotoxicity against human NCI-H929 cells assessed as reduction in cell viability measured after 96 hrs in presence of TNF-alpha by CellTiter-Glo luminescent assay; assay type: functional, cell-based; conditions: NCI-H929, 96 h
Summary of the method: (§5)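 Cells seeded with compound at indicated concentrations ± TNF-α 1 ng/mL, incubated 96 h at 37 °C; viability by CellTiter-Glo luminescence, normalized to DMSO control; mean ± SD of biological triplicates. NCI-H929 cultured in RPMI-1640/10% FBS with 2-mercaptoethanol and sodium pyruvate; other lines in RPMI-1640/10% FBS, 37 °C, 5% CO2.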

HEL = assay: Cytotoxicity against human HEL cells assessed as reduction in cell viability measured after 96 hrs in presence of TNF-alpha by CellTiter-Glo luminescent assay; assay type: functional, cell-based; summary of the method: as §4
K562 = assay: Cytotoxicity against human K562 cells assessed as reduction in cell viability measured after 96 hrs in presence of TNF-alpha by CellTiter-Glo luminescent assay; assay type: functional, cell-based; conditions: K562, 96 h; summary of the method: as §4
MOLM-13 = assay: Cytotoxicity against human MOLM-13 cells assessed as reduction in cell viability measured after 96 hrs in presence of TNF-alpha by CellTiter-Glo luminescent assay; assay type: functional, cell-based; conditions: MOLM-13, 96 h; summary of the method: as §4
SUD4 = assay: Cytotoxicity against human SU-DHL-4 cells assessed as reduction in cell viability measured after 96 hrs in presence of TNF-alpha by CellTiter-Glo luminescent assay; assay type: functional, cell-based; conditions: SU-DHL-4, 96 h; summary of the method: as §4
DB = assay: Cytotoxicity against human DB cells assessed as reduction in cell viability measured after 96 hrs in presence of TNF-alpha by CellTiter-Glo luminescent assay; assay type: functional, cell-based; summary of the method: as §4
SU-DHL-6 = assay: Cytotoxicity against human SU-DHL-6 cells assessed as reduction in cell viability measured after 96 hrs in presence of TNF-alpha by CellTiter-Glo luminescent assay; assay type: functional, cell-based; conditions: SU-DHL-6, 96 h; summary of the method: as §5
[16] = biological target: Baculoviral IAP repeat-containing protein 2 (Homo sapiens) (UniProt Q13490); assay: Induction of cIAP1 degradation in human MM1.S cells at 100 nM incubated for 3 hrs by diaPASEF-based analysis; assay type: cell-based; summary of the method: as §1
[17] = biological target: E3 ubiquitin-protein ligase XIAP (Homo sapiens) (UniProt P98170); assay: Induction of XIAP degradation in human MM1.S cells at 100 nM incubated for 3 hrs by diaPASEF-based analysis; assay type: cell-based; summary of the method: as §1

Protein cereblon/E3 ubiquitin-protein ligase XIAP (Homo sapiens), sequence (P98170 whole entry, looked up): as above
Protein cereblon/E3 ubiquitin-protein ligase XIAP (Homo sapiens), sequence (Q96SW2 whole entry, looked up): as the sequence (Q96SW2 whole entry, looked up) above

For `CN[C@@H](C)C(=O)N[C@H](C(=O)N1C[C@@H](Oc2cccc(OCCCCCCOCCCCCCOCCCCCCNc3cccc4c3C(=O)N(C3CCC(=O)NC3=O)C4=O)c2)C[C@H]1C(=O)N[C@@H]1CCCc2ccccc21)C1CCCCC1` (stereo partly specified), the Activity [1] was “Active”, the Activity [2] was “inactive” and the Activity [3] was “inactive”. For the same molecule, the Activity [4] was “inactive”, the Activity [5] was “inactive” and the Activity [6] was “inactive”. For the same molecule, the Activity [7] was “inactive”.

`Cc1ncsc1-c1ccc(CNC(=O)[C@@H]2C[C@@H](O)CN2C(=O)[C@@H](NC(=O)C2(C#N)CC2)C(C)(C)C)cc1` showed an Activity [8] of 95%, an Activity [9] of 95% and an Activity [10] of 81%. The Activity [11] was “inactive”, the Activity [12] was “inactive” and the Activity [13] was “inactive”. For the same molecule, the Activity [14] was “inactive”, the Activity [15] was “inactive” and the IC50 (RPMI-8226) was over 10 µM. The IC50 (JJN-3) was over 10 µM, the IC50 (NCI-H929) was over 10 µM and the IC50 (HEL) was over 10 µM. For the same molecule, the IC50 (K562) was over 10 µM, the IC50 (MOLM-13) was over 10 µM and the IC50 (SUD4) was over 10 µM. It also gave an IC50 (DB) of over 10 µM and an IC50 (SU-DHL-6) of over 10 µM.

`CN[C@@H](C)C(=O)N[C@@H](C(=O)N1CCC[C@H]1C(=O)N[C@@H]1c2ccccc2C[C@@H]1OCC#CC#CCO[C@H]1Cc2ccccc2[C@H]1NC(=O)[C@@H]1CCCN1C(=O)[C@H](NC(=O)[C@H](C)NC)C1CCCCC1)C1CCCCC1` was tested, and the Activity [16] was “Active” and the Activity [17] was “inactive”.

Reference: ChEMBL document CHEMBL5338733, “Heterobifunctional Ligase Recruiters Enable pan-Degradation of Inhibitor of Apoptosis Proteins” (J Med Chem, 2023)
